Published values of several laboratories.
Protocols differ between the studies behind these lines.

Nc1nc2ccc(-c3c/c(=N\c4ccccc4NC(=O)C4CCNC4)c4ccccc4o3)cc2o1 (stereo not drawn)  inhibition (MOLM-13; cell growth or viability, CCK-8; 1 µM): 41.4%
O=C(N[C@@H](CSCc1ccc([N+](=O)[O-])cc1)C(=O)NO)c1ccccc1  IC50 (NCI-H1573; cell growth or viability, MTT; 48 h): 2.37 µM
CCCCCCCCCCCCCCCCCCOc1ccc(CC(=O)OCC[N+]2(C)CCCCC2)cc1  inhibition (NCI-H23; cell growth or viability, SRB; 10 µM): 13.3%
NCC(=O)Nc1ccccc1/N=c1\cc(-c2ccc3c(c2)OCCO3)oc2ccccc12  inhibition (MOLM-13; cell growth or viability, CCK-8; 1 µM): -2.55%
C=C(C)[C@@H]1CC[C@]2(C)CC[C@]3(C)[C@H](CC[C@@H]4[C@@]5(C)CC[C@H](O)C(C)(C)[C@@H]5CC[C@]43C)[C@@H]12  inhibition (SIM-A9; NO release, inhibitor, Griess; 106.7 µM, LPS-stimulated): 1.81%
COc1ccc2/c(=N/c3ccccc3NC(=O)[C@H](C)N)cc(-c3ccc4c(c3)OCCO4)oc2c1  inhibition (MOLM-13; cell growth or viability, CCK-8; 1 µM): 6.88%
O=C(C[C@@H](C(F)F)n1ccc(F)n1)N1CCC(O)(Cn2cnc3c(cnn3-c3ccc(F)cc3)c2=O)CC1  viability (CHP-212; cell growth or viability, SRB; 27.43 nM): 72.4%
N#CSCCCCOc1ccc2c(-c3ccccc3)cc(=O)oc2c1  GI50 (SW1573; cell growth or viability, SRB): 25 µM
CC(C)(C)[C@H](N)C(=O)Nc1ccccc1/N=c1\cc(-c2ccc3c(c2)OCO3)oc2ccccc12  inhibition (MOLM-13; cell growth or viability, CCK-8; 1 µM): 4.05%
C[C@@H]1COCCN1c1cc(C2([S@](C)(=N)=O)CC2)nc(-c2cc[nH]c3nccc2-3)n1  IC50 (CT26; cell growth or viability, ATP luminescence; 48 h): 8.64 µM
CCCCCCCCCCCCCCCCCCOc1cccc(CC(=O)OCCC[N+](C)(C)C)c1  inhibition (NCI-H23; cell growth or viability, SRB; 10 µM): 24.1%
C(=N\Nc1cc(N/N=C/c2cccc3cccnc23)ncn1)/c1cccc2cccnc12  IC50 (Bel-7402; cell growth or viability, MTT; 48 h): 17.6 µM
CCCCCCCCCCCCCCCCCCOc1ccc(CC(=O)OCC[N+](CC)(CC)CC)cc1  inhibition (NCI-H23; cell growth or viability, SRB; 10 µM): 39.5%
CC(=O)O[C@H]1C(=O)[C@@]2(C)[C@H]([C@H](OC(=O)c3ccccc3)[C@]3(O)C[C@H](OC(=O)[C@H](O)[C@@H](NC(=O)c4ccccc4)c4ccccc4)C(C)=C1C3(C)C)[C@]1(OC(C)=O)CO[C@@H]1C[C@@H]2O  viability (CHP-212; cell growth or viability, SRB; 10 µM): 5.97%
COCCC(=O)Nc1ccccc1/N=c1\cc(-c2ccc3nc(N)oc3c2)oc2ccccc12  inhibition (MOLM-13; cell growth or viability, CCK-8; 1 µM): 2.66%
COc1ncnc(C2CC2)c1-c1ncc2cnn(Cc3ccc(-c4nc(C(F)(F)F)cn4C(C)C)cc3)c2n1  viability (CHP-212; cell growth or viability, SRB; 12.5 µM): 85.3%
O=C(N[C@@H](CSCc1ccccc1)C(=O)NO)c1ccccc1  IC50 (NCI-H1573; cell growth or viability, MTT; 48 h): 11.3 µM
NCCC(=O)Nc1ccccc1/N=c1\cc(-c2ccc3c(c2)OCO3)oc2ccccc12  inhibition (MOLM-13; cell growth or viability, CCK-8; 1 µM): 2.07%
CCCCCCCCCCCCCCCCCCOc1ccccc1CC(=O)OCC[N+](C)(C)C  inhibition (NCI-H23; cell growth or viability, SRB; 10 µM): 59.8%
COC(=O)[C@H]1[C@@H](O)[C@@]2(O)c3c(OC)cc(O[C@@H]4O[C@@H]([C@H](O)CO)CO[C@H]4OC)cc3O[C@@]2(c2ccc(OC)cc2)[C@@H]1c1ccccc1  IC50 (C6661; cell growth or viability, MTS; 48 h): 0.007 µM
N[C@@H](CO)C(=O)Nc1ccccc1/N=c1\cc(-c2ccc3c(c2)OCO3)oc2ccccc12  inhibition (MOLM-13; cell growth or viability, CCK-8; 1 µM): 8.02%
CCCCCCCCCCCCCCCCCCOc1ccccc1CC(=O)OCC[N+](CC)(CC)CC  inhibition (NCI-H23; cell growth or viability, SRB; 10 µM): 86.9%
COc1cccc2c1C(=O)c1c(O)c3c(c(O)c1C2=O)C[C@@](O)(C(=O)CO)C[C@@H]3O[C@H]1C[C@H](N)[C@H](O)[C@H](C)O1  viability (CHP-212; cell growth or viability, SRB; 41.15 nM): 50.8%
CCCCCCCCCCCCCCCCCCOc1cccc(CC(=O)OCC[N+]2(C)CCCC2)c1  inhibition (NCI-H23; cell growth or viability, SRB; 10 µM): 24.6%
[NH2][Pt]([NH2])([Cl])[Cl]  GI50 (SW1573; cell growth or viability, SRB): 2.7 µM
O=C(Nc1ccccc1/N=c1\cc(-c2ccc3c(c2)OCO3)oc2ccccc12)N1CCNCC1  inhibition (MOLM-13; cell growth or viability, CCK-8; 1 µM): 1.47%
CC(C)C[C@H](NC(=O)[C@H](Cc1ccccc1)NC(=O)c1cnccn1)B(O)O  viability (CHP-212; cell growth or viability, SRB; 0.3704 µM): 88%
CCCCCCCCCCCCCCCCCCOc1ccc(CC(=O)OCC[N+]2(C)CCOCC2)cc1  inhibition (NCI-H23; cell growth or viability, SRB; 10 µM): 5.91%
CNCc1ccc(-c2cc(-c3nc(-c4ccc(S(=O)(=O)C(C)C)cc4)cnc3N)on2)cc1  IC50 (CT26; cell growth or viability, ATP luminescence; 48 h): 1.98 µM
CNC(=O)c1cc(Oc2ccc(NC(=O)Nc3ccc(Cl)c(C(F)(F)F)c3)cc2)ccn1  IC50 (Bel-7402; cell growth or viability, MTT; 48 h): 5.06 µM
N#CSCc1cc(=O)oc2cc(O)ccc12  GI50 (SW1573; cell growth or viability, SRB): 5.5 µM
C(=N\Nc1cc(N/N=C/c2cccc3cccnc23)nc(-c2ccccc2)n1)/c1cccc2cccnc12  IC50 (Bel-7402; cell growth or viability, MTT; 48 h): 11.1 µM
CCCCCCCCCCCCCCCCCCOc1cccc(CC(=O)OCC[N+](C)(C)C)c1  inhibition (NCI-H23; cell growth or viability, SRB; 10 µM): 11%
